According to ChEMBL document CHEMBL1135477, “Antifungal agents. 10. New derivatives of 1-[(aryl)[4-aryl-1H-pyrrol-3-yl]methyl]-1H-imidazole, synthesis, anti-candida activity, and quantitative structure-analysis relationship studies” (J Med Chem, 2002):
In brackets after ≈: the same amount, converted by molar mass.

Tests used:
Format in all cases: functional
[1] = tested on: Candida albicans; experiment: In vitro antifungal activity against 40 strains of Candida albicans at pH 7.2; minimum inhibitory concentration (range is from 4 to 64)
How it was run: (§1)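 Broth serial-dilution MIC against 40 clinical C. albicans isolates from hospitalized patients, grown in Sabouraud broth at pH 7.2 or 5.8. Cells were pre-grown 18 h at 37 °C, inoculated at 10³/mL, and read at 24 h, 37 °C. Doubling dilutions ran 0.25–256 μg/mL from a DMSO/water solution. MIC was the lowest concentration with no visible growth against a DMSO/water blank.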

[2] = tested on: Candida albicans; experiment: In vitro antifungal activity against 40 strains of Candida albicans at pH 5.8; (range is from 1 to 16); how it was run: as §1
[3] = tested on: Candida albicans; experiment: In vitro antifungal activity against 40 strains of Candida albicans at pH 5.8; how it was run: as §1
[4] = tested on: Candida albicans; experiment: In vitro antifungal activity against 40 strains of Candida albicans at pH 7.2; how it was run: as §1
[5] = tested on: Candida albicans; experiment: IIn vitro antifungal activity against 40 strains of Candida albicans at pH 5.8; (percent of resistant species at 256 ug/mL)
How it was run: (§2)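 Broth serial-dilution test in Sabouraud broth at pH 7.2 or 5.8, against 40 fresh clinical C. albicans isolates from hospitalized patients. Inocula were 10³/mL, pre-grown 18 h at 37 °C in Sabouraud dextrose broth. Compound from a DMSO/water stock was twofold-diluted over 0.25–256 µg/mL. Visible growth was read at 24 h, 37 °C.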

[6] = tested on: Candida; experiment: In vitro antifungal activity against 40 strains at pH 5.8,(percent of resistant species at 256 ug/mL); how it was run: as §2
[7] = tested on: Candida albicans; experiment: In vitro antifungal activity against 40 strains of Candida albicans at pH 7.2; (percent of resistant species at 256 ug/mL); how it was run: as §2
[8] = tested on: Candida; experiment: Tested In vitro for antifungal activity against Candida species. at pH 7.2; (range is from 4 to 32)
How it was run: (§3)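 Liquid serial-dilution MIC against 3 freshly isolated clinical Candida strains (two C. glabrata, one C. krusei) in Sabouraud broth at pH 7.2 or 5.8. Inoculum was 10³/mL after 18 h pre-culture at 37 °C, read at 24 h, 37 °C. Range was 0.25–256 μg/mL. Endpoint was no visible growth versus a DMSO/water blank.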

[9] = tested on: Candida; experiment: Tested In vitro for antifungal activity against Candida species. at pH 7.2; (percent of resistant species at 256 ug/mL)
How it was run: (§4)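 Broth serial-dilution test in Sabouraud broth at pH 7.2 or 5.8, against 3 fresh clinical non-albicans isolates (two C. glabrata, one C. krusei). Inocula were 10³/mL, pre-grown 18 h at 37 °C. Compound was twofold-diluted over 0.25–256 µg/mL and read at 24 h, 37 °C for visible growth.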

[10] = tested on: Candida; experiment: Tested in vitro for antifungal activity against Candida species. at pH 5.8 ( range is from 8 to 16); how it was run: as §3
[11] = tested on: Candida; experiment: Tested In vitro for antifungal activity against Candida species. at pH 7.2; how it was run: as §3
[12] = tested on: Candida; experiment: Tested in vitro for antifungal activity against Candida species. at pH 5.8; how it was run: as §3
[13] = molecular target: Lanosterol 14-alpha demethylase (Candida albicans (strain SC5314 / ATCC MYA-2876) (Yeast), UniProt P10613); experiment: Anticandida activity- (MIC90 compound) / (MIC90 bifonazole)
[14] = tested on: Candida albicans; experiment: In vitro antifungal activity against 40 strains of Candida albicans at pH 7.2; minimum inhibitory concentration (range is from 1 to 32); how it was run: as §1
[15] = tested on: Candida; experiment: Tested in vitro for antifungal activity against Candida species. at pH 5.8 (percent of resistant species at 256 ug/mL); how it was run: as §4
[16] = tested on: Candida; experiment: Tested in vitro for antifungal activity against Candida species. at pH 5.8; range is from 1 to 64; how it was run: as §3
[17] = tested on: Candida albicans; experiment: In vitro antifungal activity against 40 strains of Candida albicans at pH 5.8; (percent of resistant species at 256 ug/mL); how it was run: as §2
[18] = tested on: Candida albicans; experiment: In vitro antifungal activity against 40 strains of Candida albicans at pH 5.8; value ranges from 0.5 to 4); how it was run: as §1
[19] = tested on: Candida; experiment: Tested In vitro for antifungal activity against Candida species. at pH 7.2; (range is from 4 to 16); how it was run: as §3
[20] = tested on: Candida; experiment: Tested in vitro for antifungal activity against Candida species. at pH 5.8; (range is from 4 to 8); how it was run: as §3
[21] = tested on: Candida; experiment: Tested In vitro for antifungal activity against Candida species. at pH 7.2; (range is from 8 to 16); how it was run: as §3
[22] = tested on: Candida albicans; experiment: In vitro antifungal activity against 40 strains of Candida albicans at pH 5.8; (range is from 0.25 to 32); how it was run: as §1
[23] = tested on: Candida albicans; experiment: IIn vitro antifungal activity against 40 strains of Candida albicans at pH 7.2; minimum inhibitory concentration (range is from 0.5 to 16); how it was run: as §1
[24] = tested on: Candida; experiment: Tested in vitro for antifungal activity against Candida species. at pH 7.2
How it was run: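 Fresh clinical isolates (two C. glabrata, one C. krusei) were pre-grown 18 h at 37 °C in Sabouraud dextrose broth. Broth double-dilution was run in Sabouraud broth at pH 5.8 or 7.2 over 0.25–256 µg/mL from a DMSO/water stock, with 10³/mL inoculum.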

[25] = tested on: Candida; experiment: Tested in vitro for antifungal activity against Candida species. at pH 5.8; (percent of resistant species at 256 ug/mL); how it was run: as §4
[26] = tested on: Candida; experiment: Tested in vitro for antifungal activity against Candida species. at pH 7.2; (percent of resistant species at 256 ug/mL); how it was run: as §4
[27] = tested on: Candida albicans; experiment: In vitro antifungal activity against 40 strains of Candida albicans at pH 7.2; minimum inhibitory concentration; value ranges from 128 to >256; how it was run: as §1
[28] = tested on: Candida albicans; experiment: In vitro antifungal activity against 40 strains of Candida albicans at pH 5.8; value ranges from 128 to >256; how it was run: as §1
[29] = tested on: Candida albicans; experiment: Compound was tested for its anti-candida activity, expressed as ratio of minimum inhibitory concentration

Chain of Lanosterol 14-alpha demethylase (P10613 whole entry): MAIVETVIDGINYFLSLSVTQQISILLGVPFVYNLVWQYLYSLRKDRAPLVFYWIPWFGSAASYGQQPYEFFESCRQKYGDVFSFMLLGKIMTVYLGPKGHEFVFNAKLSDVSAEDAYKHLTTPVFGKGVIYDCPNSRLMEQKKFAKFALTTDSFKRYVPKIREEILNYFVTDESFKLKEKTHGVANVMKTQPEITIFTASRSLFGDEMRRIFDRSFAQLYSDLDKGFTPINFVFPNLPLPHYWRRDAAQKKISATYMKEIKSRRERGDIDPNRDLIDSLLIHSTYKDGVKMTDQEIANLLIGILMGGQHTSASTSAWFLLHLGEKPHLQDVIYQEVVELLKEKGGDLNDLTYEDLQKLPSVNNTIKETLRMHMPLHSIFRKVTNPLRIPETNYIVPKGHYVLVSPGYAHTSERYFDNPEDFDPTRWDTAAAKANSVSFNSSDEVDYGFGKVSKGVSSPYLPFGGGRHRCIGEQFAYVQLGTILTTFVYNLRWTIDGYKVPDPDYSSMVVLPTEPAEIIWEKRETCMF

| SMILES | MIC [3] | MIC50 [3] | MIC90 [3] | MIC [4] | MIC50 [4] | MIC90 [4] | Resistance [5] | Resistance [7] | Resistance [9] | MIC [11] | MIC50 [11] | MIC90 [11] | MIC [12] | MIC50 [12] | MIC90 [12] | Ratio [13] | Resistance [15] | Resistance [17] | also measured |
| --- | --- | --- | --- | --- | --- | --- | --- | --- | --- | --- | --- | --- | --- | --- | --- | --- | --- | --- | --- |
| FC(F)(F)c1ccc(-c2c[nH]cc2[C@@H](c2ccc(Cl)cc2Cl)n2ccnc2)cc1 | 4.8 µg/mL (≈ 11 µM) | 4 µg/mL (≈ 9.17 µM) | 8 µg/mL (≈ 18.3 µM) | 7.63 µg/mL (≈ 17.5 µM) | 4 µg/mL (≈ 9.17 µM) | 8 µg/mL (≈ 18.3 µM) | 0% | 0% | 0% | 17.3 µg/mL (≈ 39.7 µM) | 16 µg/mL (≈ 36.7 µM) | 32 µg/mL (≈ 73.4 µM) | 16 µg/mL (≈ 36.7 µM) | 16 µg/mL (≈ 36.7 µM) | 16 µg/mL (≈ 36.7 µM) |  |  |  | Range [1]: 64 µg/mL; Range [2]: 16 µg/mL; Resistance [6]: 0%; Range [8]: 32 µg/mL; Range [10]: 16 µg/mL |
| Cn1cc(-c2ccc(Cl)cc2)c([C@H](c2ccc(Cl)cc2Cl)n2ccnc2)c1 | 2.54 µg/mL (≈ 6.09 µM) | 0.5 µg/mL (≈ 1.2 µM) | 2 µg/mL (≈ 4.8 µM) | 5.3 µg/mL (≈ 12.7 µM) | 2 µg/mL (≈ 4.8 µM) | 16 µg/mL (≈ 38.4 µM) |  | 0% | 0% | 6.1 µg/mL (≈ 14.6 µM) | 16 µg/mL (≈ 38.4 µM) | 32 µg/mL (≈ 76.8 µM) | 4.5 µg/mL (≈ 10.8 µM) | 2 µg/mL (≈ 4.8 µM) | 64 µg/mL (≈ 154 µM) | 3 | 0% | 0% | Range [14]: 32 µg/mL; Range [16]: 64 µg/mL; Range [18]: 4 µg/mL; Range [19]: 16 µg/mL |
| CCn1cc(-c2ccc(Cl)cc2)c([C@H](c2ccc(Cl)cc2Cl)n2ccnc2)c1 | 2.36 µg/mL (≈ 5.48 µM) | 1 µg/mL (≈ 2.32 µM) | 2 µg/mL (≈ 4.64 µM) | 3.2 µg/mL (≈ 7.43 µM) | 1 µg/mL (≈ 2.32 µM) | 2 µg/mL (≈ 4.64 µM) | 0% | 0% | 0% | 13.3 µg/mL (≈ 30.9 µM) | 16 µg/mL (≈ 37.1 µM) | 16 µg/mL (≈ 37.1 µM) | 5.33 µg/mL (≈ 12.4 µM) | 4 µg/mL (≈ 9.29 µM) | 8 µg/mL (≈ 18.6 µM) | 2.9 | 0% |  | Range [20]: 8 µg/mL; Range [21]: 16 µg/mL; Range [22]: 32 µg/mL; Range [23]: 16 µg/mL |
| Clc1ccc(-c2c[nH]cc2[C@@H](c2ccc(Cl)cc2Cl)n2cnnc2)cc1 | 128 µg/mL (≈ 317 µM) | > 256 µg/mL | > 256 µg/mL | 165 µg/mL (≈ 408 µM) | > 256 µg/mL | > 256 µg/mL |  | 77% |  |  |  |  |  | > 256 µg/mL | > 256 µg/mL | 49 |  | 94% | MIC50 [24]: > 256 µg/mL; MIC90 [24]: > 256 µg/mL; Range [24]: >256 µg/mL; Resistance [25]: 100%; Resistance [26]: 100%; Range [27]: >256 µg/mL; Range [28]: >256 µg/mL; Range [12]: >256 µg/mL |
| c1ccc(-c2ccc([C@@H](c3ccccc3)n3ccnc3)cc2)cc1 [BIFONAZOLE] |  |  |  |  |  |  |  |  |  |  |  |  |  |  |  |  |  |  | MIC90 ratio [29]: 1 |
